From ChEMBL document CHEMBL4765343, “Design and synthesis of novel SCM-198 analogs as cardioprotective agents: Structure-activity relationship studies and biological evaluations” (Eur J Med Chem, 2020)
pEC50: −log10 of the molar value. Calls of active or inactive are those of the source. No cut-off for these calls is given here.

Assays:
H9c2 [1] = assay: Antioxidant activity in rat H9c2 cells assessed as protection against H2O2-induced hypoxic injury by measuring cell viability at ED50 concentration preincubated for 4 hrs followed by H2O2 stimulation for 1 hr by MTT assay relative to control; format: functional; settings: time 5 hrs
Method in brief: (§1)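 ED50 taken from log dose against % viability. Viability also reported at the EC50 concentration. Means ± SEM from three independent experiments.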

H9c2 [2] = assay: Antioxidant activity in rat H9c2 cells assessed as protection against H2O2-induced hypoxic injury by measuring cell viability at 10 uM preincubated for 4 hrs followed by H2O2 stimulation for 1 hr by MTT assay relative to control; format: functional
Method in brief: (§2)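 H9c2 cells at 1 × 10^5 cells/mL, 100 μL per well in triplicate, left 18 h. Compound diluted in DMSO; DMSO alone as negative control. 4 h pretreatment, then 400 nM H2O2 for 1 h. Medium removed and MTT added for 2-4 h, formazan dissolved in DMSO, absorbance at 570 nm. Medium-only wells gave the blank.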

H9c2 [3] = assay: Antioxidant activity in rat H9c2 cells assessed as protection against H2O2-induced hypoxic injury by measuring cell viability preincubated for 4 hrs followed by H2O2 stimulation for 1 hr by MTT assay relative to control; format: functional; settings: time 5 hrs, read-out: ED50 (the source's name); method in brief: as §1
H9c2 [4] = assay: Antiapoptotic activity in rat H9c2 cells assessed as restoration of H2O2-induced bcl-2 downregulation at 10 uM preincubated for 4 hrs followed by H2O2 stimulation for 1 hr by Western blotting analysis; format: functional, cell-based; settings: time 5.0 hrs
Method in brief: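 Serum-starved (12 h) H9c2 cells were pretreated 4 h, then exposed to 500 nM H2O2 in DMEM for 1 h. Lysis on ice with protease/phosphatase inhibitors, then 13,000 g at 4 °C for 15 min. 20 μg protein run on 8-12% SDS-PAGE and blotted to PVDF. Probed overnight at 4 °C for caspase-3, pro-caspase-3, Bcl-2 and GAPDH, with chemiluminescent detection.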

H9c2 [5] = assay: Antioxidant activity in rat H9c2 cells assessed as protection against H2O2-induced hypoxic injury by measuring cell viability at 1 uM preincubated for 4 hrs followed by H2O2 stimulation for 1 hr by MTT assay relative to control; format: functional; method in brief: as §2

SMILES | Activity (H9c2 [1]) [%] | Activity (H9c2 [2]) [%] | pEC50 (H9c2 [3]) | Activity (H9c2 [4]) | Activity (H9c2 [5]) [%]
COc1cc(C(=O)OCCOCCNC(=N)N)cc(OC)c1O | 58.8 | 69.8 | 6.82 | inactive | 63.4
COc1cc(C(=O)OCCCCCNC(=N)N)cc(OC)c1O | – | 50.1 | – | – | 58.9
CC(=O)Oc1ccccc1C(=O)OCCCCNC(=N)N | – | 58.3 | – | – | 57.8
COc1ccc(C(=O)OCCCCNC(=N)N)c(OC)c1OC | – | 57.8 | – | – | 49.2
COc1cc(C(=O)OCCCCNC(=N)N)ccc1OC(C)=O | – | 56.4 | – | – | 63.4
COc1cc(OC)c(C(=O)OCCCCNC(=N)N)c(OC)c1 | – | 53.4 | – | – | 55.2
COc1cc(C(=O)OCCCCCCNC(=N)N)cc(OC)c1O | – | 58.9 | – | – | 53.4
N=C(N)NCCCCOC(=O)c1ccc2[nH]ccc2c1 | – | 58.9 | – | – | 51.8
N=C(N)NCCCCOC(=O)C1CCCCC1 | – | 58.8 | – | – | 52.4
COc1cc(/C=C/C(=O)OCCCCNC(=N)N)cc(OC)c1OC | – | 61.4 | – | – | 55.4
N=C(N)NCCCCOC(=O)c1ccco1 | – | 53.2 | – | – | 51.1
CC(=O)Oc1ccc(C(=O)OCCCCNC(=N)N)cc1 | – | 52.7 | – | – | 57.8
N=C(N)NCCCCOC(=O)c1c(F)cc(F)cc1F | – | 60.7 | – | – | 69.6
COc1cc(C(=O)OCCCNC(=N)N)cc(OC)c1O | – | 55.2 | – | – | 50.1
CCN(CC)CCOC(=O)c1cc(OC)c(O)c(OC)c1 | 51.7 | 66.8 | 6.68 | – | 61.1
COc1cc(C(=O)OCC2CCN(C(=N)N)CC2)cc(OC)c1OC(C)=O | – | 47 | – | – | 42.7
N=C(N)NCCCCOC(=O)c1ccc(C(F)(F)F)cc1 | – | 51.7 | – | – | 54.2
